Assay results taken from ChEMBL document CHEMBL4371053, “A novel tetrazole analogue of resveratrol is a potent anticancer agent” (Bioorg Med Chem Lett, 2019).

Experiments:
NCI-H522 = experiment: Growth inhibition of human NCI-H522 cells at 10 uM after 48 hrs by sulforhodamine B assay relative to control; assay type: functional; conditions: NCI-H522, 48 h, values are per cent of control
Method in brief: (§1)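 NCI-60 single-dose screen. Cells exposed to 10⁻⁵ M or to vehicle for 48 h. Growth measured by sulforhodamine B optical density before and after exposure. Reported as percent growth relative to vehicle control and to time-zero cell number; negative values indicate cell kill.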

KM12 = experiment: Growth inhibition of human KM12 cells at 10 uM after 48 hrs by sulforhodamine B assay relative to control; assay type: functional; conditions: KM12, 48 h, values are per cent of control; method in brief: as §1
MDA-MB-435 [1] = experiment: Growth inhibition of human MDA-MB-435 cells at 10 uM after 48 hrs by sulforhodamine B assay relative to control; assay type: functional; conditions: MDA-MB-435, 48 h, values are per cent of control; method in brief: as §1
SK-MEL-5 = experiment: Growth inhibition of human SK-MEL-5 cells at 10 uM after 48 hrs by sulforhodamine B assay relative to control; assay type: functional; conditions: SK-MEL-5, 48 h, values are per cent of control; method in brief: as §1
OVCAR-3 [2] = experiment: Growth inhibition of human OVCAR3 cells at 10 uM after 48 hrs by sulforhodamine B assay relative to control; assay type: functional; conditions: OVCAR-3, 48 h, values are per cent of control; method in brief: as §1
A498 = experiment: Growth inhibition of human A498 cells at 10 uM after 48 hrs by sulforhodamine B assay relative to control; assay type: functional; conditions: A498, 48 h, values are per cent of control; method in brief: as §1
DU-145 [3] = experiment: Growth inhibition of human DU145 cells at 10 uM after 48 hrs by sulforhodamine B assay relative to control; assay type: functional; conditions: DU-145, 48 h, values are per cent of control; method in brief: as §1
CCRF-CEM = experiment: Growth inhibition of human CCRF-CEM cells incubated for 48 hrs by sulforhodamine B assay; assay type: functional
Method in brief: (§2)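 NCI-60 five-dose study at 10⁻⁴, 10⁻⁵, 10⁻⁶, 10⁻⁷ and 10⁻⁸ M, 48 h incubation. Growth determined from sulforhodamine B optical density before and after exposure, relative to vehicle control and time-zero counts. GI₅₀ is the molar concentration giving 50% growth inhibition.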

HL-60(TB) = experiment: Growth inhibition of human HL-60(TB) cells incubated for 48 hrs by sulforhodamine B assay; assay type: functional; conditions: HL-60, 48 h; method in brief: as §2
K562 = experiment: Growth inhibition of human K562 cells incubated for 48 hrs by sulforhodamine B assay; assay type: functional; conditions: K562, 48 h; method in brief: as §2
MOLT-4 = experiment: Growth inhibition of human MOLT4 cells incubated for 48 hrs by sulforhodamine B assay; assay type: functional; conditions: MOLT-4, 48 h; method in brief: as §2
RPMI-8226 = experiment: Growth inhibition of human RPMI8226 cells incubated for 48 hrs by sulforhodamine B assay; assay type: functional; conditions: RPMI-8226, 48 h; method in brief: as §2
SR = experiment: Growth inhibition of human SR cells incubated for 48 hrs by sulforhodamine B assay; assay type: functional
Method in brief: (§3)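 NCI-60 screen run per Rubinstein protocol. Sulforhodamine B optical density was read before and after 48 h exposure to compound or vehicle. The single-dose pass at 10⁻⁵ M reported percent growth relative to vehicle control and time-zero cell number. The five-dose follow-up used 10⁻⁴ to 10⁻⁸ M, giving GI₅₀ as the molar concentration causing 50% growth inhibition.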

HOP-62 = experiment: Growth inhibition of human HOP62 cells incubated for 48 hrs by sulforhodamine B assay; assay type: functional; conditions: HOP-62, 48 h; method in brief: as §2
HOP-92 = experiment: Growth inhibition of human HOP92 cells incubated for 48 hrs by sulforhodamine B assay; assay type: functional; conditions: HOP-92, 48 h; method in brief: as §2
NCI-H23 = experiment: Growth inhibition of human NCI-H23 cells incubated for 48 hrs by sulforhodamine B assay; assay type: functional; conditions: NCI-H23, 48 h; method in brief: as §2
COLO 205 = experiment: Growth inhibition of human COLO205 cells incubated for 48 hrs by sulforhodamine B assay; assay type: functional; conditions: COLO 205, 48 h; method in brief: as §2
HCC 2998 = experiment: Growth inhibition of human HCC2998 cells incubated for 48 hrs by sulforhodamine B assay; assay type: functional; conditions: HCC 2998, 48 h; method in brief: as §2
HCT-116 = experiment: Growth inhibition of human HCT116 cells incubated for 48 hrs by sulforhodamine B assay; assay type: functional; conditions: HCT-116, 48 h; method in brief: as §2
HCT-15 = experiment: Growth inhibition of human HCT15 cells incubated for 48 hrs by sulforhodamine B assay; assay type: functional; conditions: HCT-15, 48 h; method in brief: as §2
SF-268 = experiment: Growth inhibition of human SF268 cells incubated for 48 hrs by sulforhodamine B assay; assay type: functional; conditions: SF-268, 48 h; method in brief: as §2
SF-295 = experiment: Growth inhibition of human SF295 cells incubated for 48 hrs by sulforhodamine B assay; assay type: functional; conditions: SF-295, 48 h; method in brief: as §2
SF-539 = experiment: Growth inhibition of human SF539 cells incubated for 48 hrs by sulforhodamine B assay; assay type: functional; conditions: SF-539, 48 h; method in brief: as §2
SNB-19 = experiment: Growth inhibition of human SNB19 cells incubated for 48 hrs by sulforhodamine B assay; assay type: functional; conditions: SNB-19, 48 h; method in brief: as §3
U-251 = experiment: Growth inhibition of human U251 cells incubated for 48 hrs by sulforhodamine B assay; assay type: functional; conditions: U-251, 48 h; method in brief: as §3
LOX IMVI = experiment: Growth inhibition of human LOXIMVI cells incubated for 48 hrs by sulforhodamine B assay; assay type: functional; method in brief: as §2
M14 = experiment: Growth inhibition of human M14 cells incubated for 48 hrs by sulforhodamine B assay; assay type: functional; conditions: M14, 48 h; method in brief: as §2
MDA-MB-435 [4] = experiment: Growth inhibition of human MDA-MB-435 cells incubated for 48 hrs by sulforhodamine B assay; assay type: functional; conditions: MDA-MB-435, 48 h; method in brief: as §2
SK-MEL-2 = experiment: Growth inhibition of human SK-MEL-2 cells incubated for 48 hrs by sulforhodamine B assay; assay type: functional; conditions: SK-MEL-2, 48 h; method in brief: as §2
SK-MEL-28 = experiment: Growth inhibition of human SK-MEL-28 cells incubated for 48 hrs by sulforhodamine B assay; assay type: functional; conditions: SK-MEL-28, 48 h; method in brief: as §2
UACC-62 = experiment: Growth inhibition of human UACC62 cells incubated for 48 hrs by sulforhodamine B assay; assay type: functional; conditions: UACC-62, 48 h; method in brief: as §3
IGROV-1 = experiment: Growth inhibition of human IGROV1 cells incubated for 48 hrs by sulforhodamine B assay; assay type: functional; conditions: IGROV-1, 48 h; method in brief: as §2
OVCAR-3 [5] = experiment: Growth inhibition of human OVCAR3 cells incubated for 48 hrs by sulforhodamine B assay; assay type: functional; conditions: OVCAR-3, 48 h; method in brief: as §2
OVCAR-4 = experiment: Growth inhibition of human OVCAR4 cells incubated for 48 hrs by sulforhodamine B assay; assay type: functional; conditions: OVCAR-4, 48 h; method in brief: as §2
SK-OV-3 = experiment: Growth inhibition of human SKOV3 cells incubated for 48 hrs by sulforhodamine B assay; assay type: functional; conditions: SK-OV-3, 48 h; method in brief: as §3
RXF 393 = experiment: Growth inhibition of human RXF393 cells incubated for 48 hrs by sulforhodamine B assay; assay type: functional; conditions: RXF 393, 48 h; method in brief: as §2
UO-31 = experiment: Growth inhibition of human UO31 cells incubated for 48 hrs by sulforhodamine B assay; assay type: functional; conditions: UO-31, 48 h; method in brief: as §3
PC-3 = experiment: Growth inhibition of human PC3 cells incubated for 48 hrs by sulforhodamine B assay; assay type: functional; conditions: PC-3, 48 h; method in brief: as §2
DU-145 [6] = experiment: Growth inhibition of human DU145 cells incubated for 48 hrs by sulforhodamine B assay; assay type: functional; conditions: DU-145, 48 h; method in brief: as §2
[7] = Cytotoxicity against stromal cells (unknown origin) assessed as reduction in cell viability by alamar blue assay; assay type: cell-based; conditions: read-out: LD50 (the source's name)

SMILES	growth, % of control at 10 µM (NCI-H522) [%]	growth, % of control at 10 µM (KM12) [%]	growth, % of control at 10 µM (MDA-MB-435 [1]) [%]	growth, % of control at 10 µM (SK-MEL-5) [%]	growth, % of control at 10 µM (OVCAR-3 [2]) [%]	growth, % of control at 10 µM (A498) [%]	growth, % of control at 10 µM (DU-145 [3]) [%]	GI50 (CCRF-CEM) [nM]	GI50 (HL-60(TB)) [nM]	GI50 (K562) [nM]	GI50 (MOLT-4) [nM]	GI50 (RPMI-8226) [nM]	GI50 (SR) [nM]	GI50 (HOP-62) [nM]	GI50 (HOP-92) [nM]	GI50 (NCI-H23) [nM]	GI50 (COLO 205) [nM]	GI50 (HCC 2998) [nM]	GI50 (HCT-116) [nM]	GI50 (HCT-15) [nM]	further results
COc1ccc(/C=C(/c2cc(OC)c(OC)c(OC)c2)c2nnn[nH]2)cc1O	-6.32	-1.73	-8.4	-54	-8.5	-3.5	3.41	< 10	< 10	< 10	< 10	< 10	< 10	< 10	< 10	< 10	970	< 10	< 10	< 10	GI50 (SF-268): < 10 nM; GI50 (SF-295): 5280 nM; GI50 (SF-539): < 10 nM; GI50 (SNB-19): < 10 nM; GI50 (U-251): < 10 nM; GI50 (LOX IMVI): < 10 nM; GI50 (M14): < 10 nM; GI50 (MDA-MB-435 [4]): < 10 nM; GI50 (SK-MEL-2): < 10 nM; GI50 (SK-MEL-28): < 10 nM; GI50 (UACC-62): < 10 nM; GI50 (IGROV-1): < 10 nM; GI50 (OVCAR-3 [5]): < 10 nM; GI50 (OVCAR-4): < 10 nM; GI50 (SK-OV-3): < 10 nM; GI50 (RXF 393): < 10 nM; GI50 (UO-31): < 10 nM; GI50 (PC-3): < 10 nM; GI50 (DU-145 [6]): < 10 nM; CC50 [7]: > 50000 nM
COc1ccc(/C(=C/c2ccc3ccccc3c2)c2nnn[nH]2)cc1OC	-2.85	24.5	-41	23.5	-17.3	14.5	20.9	3330	2560	670	4160	4020	2230	2330	4590	5290	2270	5200	2420	2920	GI50 (SF-268): 6550 nM; GI50 (SF-295): 1510 nM; GI50 (SF-539): 2380 nM; GI50 (SNB-19): 7840 nM; GI50 (U-251): 4460 nM; GI50 (LOX IMVI): 5630 nM; GI50 (M14): 1900 nM; GI50 (MDA-MB-435 [4]): 300 nM; GI50 (SK-MEL-2): 4360 nM; GI50 (SK-MEL-28): 8070 nM; GI50 (UACC-62): 860 nM; GI50 (IGROV-1): 4230 nM; GI50 (OVCAR-3 [5]): 1690 nM; GI50 (OVCAR-4): 7780 nM; GI50 (SK-OV-3): 3630 nM; GI50 (RXF 393): 2480 nM; GI50 (UO-31): 5590 nM; GI50 (PC-3): 2360 nM; GI50 (DU-145 [6]): 3530 nM; CC50 [7]: > 50000 nM
